The results in this text go back to ChEMBL document CHEMBL3351359, “Design and synthesis of novel 2,4-diaryl-5H-indeno[1,2-b]pyridine derivatives, and their evaluation of topoisomerase inhibitory activity and cytotoxicity” (Bioorg Med Chem, 2015).

Assay [1] in a line: Cytotoxicity against human HCT15 cells after 2 days by CCK-8 assay. The class given is functional, cell-based. As to conditions: HCT-15, 48 h. An outline of the steps: (§1)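 Cells seeded at 2~4 × 10^4 per well, grown overnight in medium with 10% FBS at 37 °C, 5% CO2. On day 2, after 4 h FBS starvation, medium replaced with medium containing graded compound concentrations. On day 4, CCK-8 added for 4 h, then absorbance read at 450 nm. IC50 from four-parameter logistic fit. Mean ± S.D. of three experiments, each run in triplicate.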
On the technique in general: Tetrazolium assays rely on reduction of a dye to a coloured formazan, in cell work by metabolically active cells.

Assay [2] concerns the target T1, DNA topoisomerase 1 (Homo sapiens) (UniProt P11387).
T1 sequence (whole entry): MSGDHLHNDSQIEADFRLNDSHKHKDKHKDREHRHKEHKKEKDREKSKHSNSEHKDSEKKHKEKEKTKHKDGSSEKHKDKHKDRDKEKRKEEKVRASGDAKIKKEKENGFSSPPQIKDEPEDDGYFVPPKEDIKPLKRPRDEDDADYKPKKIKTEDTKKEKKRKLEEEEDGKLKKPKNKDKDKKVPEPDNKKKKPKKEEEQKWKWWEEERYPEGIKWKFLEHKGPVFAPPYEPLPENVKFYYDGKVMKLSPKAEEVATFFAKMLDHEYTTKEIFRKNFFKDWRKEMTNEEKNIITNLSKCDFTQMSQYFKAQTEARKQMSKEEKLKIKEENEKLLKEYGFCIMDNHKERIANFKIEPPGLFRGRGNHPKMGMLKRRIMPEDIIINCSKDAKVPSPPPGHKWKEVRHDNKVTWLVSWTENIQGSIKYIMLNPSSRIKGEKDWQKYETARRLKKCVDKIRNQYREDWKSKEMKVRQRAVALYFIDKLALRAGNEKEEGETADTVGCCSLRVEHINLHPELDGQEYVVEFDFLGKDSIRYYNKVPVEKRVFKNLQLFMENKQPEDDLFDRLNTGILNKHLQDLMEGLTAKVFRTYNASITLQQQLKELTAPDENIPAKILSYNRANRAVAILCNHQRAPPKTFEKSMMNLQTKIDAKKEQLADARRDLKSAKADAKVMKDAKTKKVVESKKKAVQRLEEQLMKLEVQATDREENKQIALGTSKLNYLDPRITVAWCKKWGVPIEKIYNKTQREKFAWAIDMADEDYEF
The assay is described as follows: Inhibition of human recombinant topoisomerase-1 assessed as conversion of super-coiled plasmid DNA pBR322 to relaxed DNA at 100 uM after 30 mins by ethidium bromide staining-based agarose gel electrophoresis (reference value: 45.2%). The method in brief:
(§2)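 Relaxation of supercoiled pBR322 (100 ng) by 0.4 units recombinant human topo I, with or without compound (20 mM DMSO stocks), for 30 min at 37 °C. Buffer: 10 mM Tris-HCl pH 7.9, 150 mM NaCl, 0.1% BSA, 1 mM spermidine, 5% glycerol. Stopped with sarcosyl. Run on 1% agarose in TAE at 15 V for 7 h, stained with ethidium bromide, bands quantified under UV.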

The subject of a further assay is DU-145. The assay is described as follows: Cytotoxicity against human DU145 cells after 2 days by CCK-8 assay. The conditions noted are these: DU-145, 48 h. The format is functional, cell-based. An outline of the steps:
as §1

A further assay relates to MCF7. The assay is described as follows: Cytotoxicity against human MCF7 cells after 2 days by CCK-8 assay. The format is functional, cell-based. As to conditions: MCF7, 48 h. The method in brief: as §1
The target in assay [3] is T1, DNA topoisomerase 1 (Homo sapiens). Put plainly: Inhibition of human recombinant topoisomerase-1 assessed as conversion of super-coiled plasmid DNA pBR322 to relaxed DNA at 20 uM after 30 mins by ethidium bromide staining-based agarose gel electrophoresis (reference value: 25.9%). The method in brief: as §2
A further assay relates to HeLa. Put plainly: Cytotoxicity against human HeLa cells after 2 days by CCK-8 assay. The format is functional, cell-based. The conditions noted are these: 48 h. The method in brief: as §1
Assay [4] concerns the target DNA topoisomerase 2-alpha (Homo sapiens) (UniProt P11388). The assay is described as follows: Inhibition of human recombinant topoisomerase-2 alpha assessed as conversion of super-coiled plasmid DNA pBR322 to relaxed DNA at 100 uM after 30 mins by ethidium bromide staining-based agarose gel electrophoresis (reference value: 32.4%). The method in brief: (§3)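 Supercoiled pBR322 (200 ng) incubated with 1 unit human topo IIα, with or without compound, for 30 min at 30 °C. Buffer: 10 mM Tris-HCl pH 7.9, 50 mM NaCl, 5 mM MgCl2, 1 mM EDTA, 1 mM ATP, 15 μg/mL BSA. Stopped with EDTA. Run on 1% agarose in TAE at 25 V for 4 h, stained with ethidium bromide, supercoiled DNA quantified under UV.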

The target is the same in assay [5]. The assay is described as follows: Inhibition of human recombinant topoisomerase-2 alpha assessed as conversion of super-coiled plasmid DNA pBR322 to relaxed DNA at 100 uM after 30 mins by ethidium bromide staining-based agarose gel electrophoresis relative to etoposide.
The target in assay [6] is T1, DNA topoisomerase 1 (Homo sapiens). Put plainly: Inhibition of human recombinant topoisomerase-1 assessed as conversion of super-coiled plasmid DNA pBR322 to relaxed DNA at 100 uM after 30 mins by ethidium bromide staining-based agarose gel electrophoresis relative to camptothecin.
Assay [7] addresses DNA topoisomerase 2-alpha (Homo sapiens) (UniProt P11388). The assay is described as follows: Inhibition of human recombinant topoisomerase-2 alpha assessed as conversion of super-coiled plasmid DNA pBR322 to relaxed DNA at 20 uM after 30 mins by ethidium bromide staining-based agarose gel electrophoresis (reference value: 46.7%). The method in brief:
as §3

Assay [8] addresses T1, DNA topoisomerase 1 (Homo sapiens). The assay is described as follows: Inhibition of human recombinant topoisomerase-1 assessed as conversion of super-coiled plasmid DNA pBR322 to relaxed DNA at 20 uM after 30 mins by ethidium bromide staining-based agarose gel electrophoresis (reference value: 19.6%). The method in brief: as §2
For assay [9] the target is unchanged. The assay is described as follows: Inhibition of human recombinant topoisomerase-1 assessed as conversion of super-coiled plasmid DNA pBR322 to relaxed DNA at 100 uM after 30 mins by ethidium bromide staining-based agarose gel electrophoresis (reference value: 62.9%). The method in brief:
as §2

Assay [10] concerns the target DNA topoisomerase 2-alpha (Homo sapiens) (UniProt P11388). The assay is described as follows: Inhibition of human recombinant topoisomerase-2 alpha assessed as conversion of super-coiled plasmid DNA pBR322 to relaxed DNA at 100 uM after 30 mins by ethidium bromide staining-based agarose gel electrophoresis (reference value: 87.8%). An outline of the steps:
as §3

For assay [11] the target is unchanged. The assay is described as follows: Inhibition of human recombinant topoisomerase-2 alpha assessed as conversion of super-coiled plasmid DNA pBR322 to relaxed DNA at 100 uM after 30 mins by ethidium bromide staining-based agarose gel electrophoresis (reference value: 83.7%). The method in brief: as §3
Assay [12] deals with T1, DNA topoisomerase 1 (Homo sapiens). The assay is described as follows: Inhibition of human recombinant topoisomerase-1 assessed as conversion of super-coiled plasmid DNA pBR322 to relaxed DNA at 100 uM after 30 mins by ethidium bromide staining-based agarose gel electrophoresis (reference value: 51.5%). An outline of the steps:
as §2

Assay [13] addresses DNA topoisomerase 2-alpha (Homo sapiens) (UniProt P11388). The assay is described as follows: Inhibition of human recombinant topoisomerase-2 alpha assessed as conversion of super-coiled plasmid DNA pBR322 to relaxed DNA at 20 uM after 30 mins by ethidium bromide staining-based agarose gel electrophoresis (reference value: 42.1%). The method in brief:
as §3

Assay [14] shares this target. The assay is described as follows: Inhibition of human recombinant topoisomerase-2 alpha assessed as conversion of super-coiled plasmid DNA pBR322 to relaxed DNA at 20 uM after 30 mins by ethidium bromide staining-based agarose gel electrophoresis (reference value: 20.2%). The method in brief: as §3

Chain of DNA topoisomerase 2-alpha (Homo sapiens) (P11388 whole entry): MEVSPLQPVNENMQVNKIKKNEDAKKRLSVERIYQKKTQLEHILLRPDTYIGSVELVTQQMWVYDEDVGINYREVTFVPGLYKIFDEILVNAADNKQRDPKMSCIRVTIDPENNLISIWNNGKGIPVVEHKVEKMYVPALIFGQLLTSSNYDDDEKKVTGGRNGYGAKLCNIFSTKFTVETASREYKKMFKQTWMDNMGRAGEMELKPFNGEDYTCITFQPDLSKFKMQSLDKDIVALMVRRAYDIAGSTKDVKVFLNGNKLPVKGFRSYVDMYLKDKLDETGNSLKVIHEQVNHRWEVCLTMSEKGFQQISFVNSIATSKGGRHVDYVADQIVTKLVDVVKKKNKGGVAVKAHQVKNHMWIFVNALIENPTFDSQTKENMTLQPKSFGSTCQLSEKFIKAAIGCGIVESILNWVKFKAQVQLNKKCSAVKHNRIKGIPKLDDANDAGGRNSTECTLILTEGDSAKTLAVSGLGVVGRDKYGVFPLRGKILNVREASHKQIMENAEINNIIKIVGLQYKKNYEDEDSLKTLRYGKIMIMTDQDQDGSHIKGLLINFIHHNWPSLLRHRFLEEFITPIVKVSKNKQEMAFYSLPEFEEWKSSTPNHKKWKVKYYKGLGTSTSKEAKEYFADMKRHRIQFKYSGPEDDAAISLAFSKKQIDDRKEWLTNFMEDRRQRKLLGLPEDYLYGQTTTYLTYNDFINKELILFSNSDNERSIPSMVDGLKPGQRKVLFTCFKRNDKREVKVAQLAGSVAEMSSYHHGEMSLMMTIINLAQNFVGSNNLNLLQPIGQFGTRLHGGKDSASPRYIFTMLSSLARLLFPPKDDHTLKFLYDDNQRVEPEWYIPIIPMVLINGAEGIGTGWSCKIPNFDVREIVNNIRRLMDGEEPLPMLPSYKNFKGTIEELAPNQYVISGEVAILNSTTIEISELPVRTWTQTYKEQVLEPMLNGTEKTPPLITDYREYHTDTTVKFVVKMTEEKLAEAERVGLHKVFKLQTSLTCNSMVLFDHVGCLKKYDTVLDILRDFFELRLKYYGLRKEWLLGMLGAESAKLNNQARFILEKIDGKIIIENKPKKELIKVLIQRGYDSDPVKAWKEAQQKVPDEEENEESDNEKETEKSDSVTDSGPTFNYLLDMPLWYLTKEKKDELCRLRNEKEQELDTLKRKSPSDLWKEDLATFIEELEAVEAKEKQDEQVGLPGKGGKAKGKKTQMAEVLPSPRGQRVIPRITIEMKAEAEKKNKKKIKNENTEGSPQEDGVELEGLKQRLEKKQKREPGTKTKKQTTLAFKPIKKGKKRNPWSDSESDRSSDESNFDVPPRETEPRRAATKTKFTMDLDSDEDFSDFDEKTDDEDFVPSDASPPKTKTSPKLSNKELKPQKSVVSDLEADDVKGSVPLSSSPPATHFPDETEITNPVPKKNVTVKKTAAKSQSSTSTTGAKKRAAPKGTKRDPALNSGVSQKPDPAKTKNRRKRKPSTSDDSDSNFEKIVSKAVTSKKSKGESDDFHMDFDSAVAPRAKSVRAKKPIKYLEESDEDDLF

In general, IC50 refers to the midpoint of a concentration-inhibition curve. In general, inhibition refers to the drop in the measured response relative to a control, in per cent. Regarding `c1ccc(-c2cc(-c3cccs3)c3c(n2)-c2ccccc2C3)nc1`, the half-maximal inhibitory concentration (IC50) amounted to 9.1 µM in assay [1], 6.7 µM in the assay with DU-145, 11 µM with MCF7 and 20.5 µM in the assay with HeLa. The values for the inhibition in assay [2], in [3] and in assay [4] were 58.5%, 12% and 9%, respectively.
`c1ccc(-c2cc(-c3ccco3)nc3c2Cc2ccccc2-3)cc1`: the IC50 was 16.6 µM in [1], 7.74 µM in the assay with DU-145, more than 50 µM in the assay on MCF7 and 5.22 µM in the assay on HeLa. Besides, the inhibition in assay [2] was found to be 41.3%; in assay [3] it was 5.7%; in assay [4] it was 18.7%. Besides, the Ratio is 0.58 in assay [5] and 0.91 in [6].
For the molecule `c1ccc2c(c1)Cc1c(-c3ccsc3)cc(-c3ccsc3)nc1-2`, the inhibition turned out to be 0% in [7], 2.9% in assay [8], 90.9% in assay [9] and 100% in assay [10]. Besides, the results for the IC50 (in assay [1]; in the assay on DU-145; in the assay with MCF7) were 16.4 µM, more than 50 µM and more than 50 µM, respectively. In addition, the Ratio in [5] was found to be 1.14; in assay [6], 1.45.
With `c1coc(-c2cc(-c3ccoc3)c3c(n2)-c2ccccc2C3)c1`, the inhibition stood at 0% in assay [7], 1.5% in [8], 52.5% in assay [9] and 100% in assay [10]. Besides, the IC50 in [1] was 20.2 µM; in the assay with DU-145, more than 50 µM; in the assay on MCF7, more than 50 µM. The figures for the Ratio in assay [5] and in assay [6] were 1.14 and 0.83, respectively.
`c1coc(-c2cc(-c3ccsc3)nc3c2Cc2ccccc2-3)c1`: the IC50 in [1] is 31.6 µM; in the assay with DU-145 it was more than 50 µM; in the assay with MCF7, more than 50 µM; in the assay on HeLa it was more than 50 µM. Also, the values for the Ratio in assay [5] and in assay [6] were 1 and less than 0.2, respectively. Moreover, the inhibition in assay [11] was 84.1%; in assay [12], 2.8%; in assay [13], 68.5%.
With `c1ccc(-c2cc(-c3ccco3)nc3c2Cc2ccccc2-3)nc1`, the inhibition in assay [7] stood at 100%; in assay [8], 0.5%; in [9] it was 40.7%; in assay [10], 100%. Besides, the IC50 in assay [1] was 8.5 µM; in the assay with DU-145, more than 50 µM; in the assay with MCF7, 3.08 µM; in the assay with HeLa, 4.13 µM. Also, the Ratio was found to be 1.14 in [5] and 0.65 in assay [6].
For `c1coc(-c2cc(-c3cccs3)c3c(n2)-c2ccccc2C3)c1`, the IC50 in [1] was 23.6 µM; with DU-145 it was more than 50 µM; in the assay with MCF7 it was more than 50 µM; in the assay on HeLa it was more than 50 µM. Further, the Ratio in assay [5] is 1; in assay [6] it was less than 0.2. For the same molecule, the inhibition in assay [11] was 83.9%; in assay [12] it was 2%; in assay [13], 79.6%.
Take `c1coc(-c2cc(-c3ccco3)c3c(n2)-c2ccccc2C3)c1`: the IC50 in assay [1] was more than 50 µM; in the assay on DU-145 it was 20.6 µM; in the assay on MCF7 it was 5.4 µM; in the assay on HeLa it was 8.14 µM. Further, the inhibition is 38.2% in assay [2], 6.4% in assay [3], 44.6% in assay [4] and 15% in assay [14]. The Ratio was 1.38 in [5] and 0.85 in assay [6].
For `c1coc(-c2cc(-c3cccs3)nc3c2Cc2ccccc2-3)c1`, the half-maximal inhibitory concentration (IC50) in assay [1] came out at 37.7 µM; in the assay on DU-145 it was 6.71 µM; with MCF7, 4.11 µM; in the assay with HeLa, 3.2 µM. Also, the inhibition was determined as 76.3% in [2], 3.9% in assay [3], 40.5% in assay [4] and 14.6% in assay [14]. Further, the results for the Ratio in assay [5] and in [6] were 1.25 and 1.69, respectively.
On to `c1coc(-c2cc(-c3ccsc3)c3c(n2)-c2ccccc2C3)c1`, for which the IC50 (in [1]; in the assay on DU-145; with MCF7; with HeLa) was more than 50 µM throughout. The values for the Ratio in [5] and in assay [6] were 1.19 and less than 0.2, respectively. The figures for the inhibition in assay [11], in assay [12] and in assay [13] were 100%, 0% and 93%, respectively.
